HCT116 PTEN-null – growth suppressors of cells with PTEN tumor suppressor deletion; AID 827; HCT116 PTEN-null viability, CellTiter-Glo, 60 h; active compounds read low; 140,000 compounds, 1.2% hits; viability, % at 10 µM;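 active = viability at or below a set limit, 4 SD under the median of all tested compounds, cut at about 3.7% in these data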;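 also: PTEN knockout HCT116 line with beta catenin targeted HCT116 as companion control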
Fibroblast inh – blocks proliferation of human lung fibroblasts; LL 47 human lung fibroblast viability, ATP luminescence; active compounds read low; viability, % at 10 µM; 85,000 compounds, 1.1% hits; AID 719;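 active = viability at or below 50% in the single dose screen; inactive = viability above 50%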;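 also: compound exposure lasted 72 h before the ATP readout; 100% = median luminescence of untreated cell-only wells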
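Test system: LL 47 human lung fibroblasts / Quantity: 1,150 cells in each well / Medium: IMEM growth medium with 15% fetal bovine serum / Incubation: 72 h compound exposure at 37 °C after overnight plating / Detection: CellTiter-Glo luminescence measuring cellular ATP / Read-out: % viability versus median cells-only luminescence / Benchmarks: cell-only wells, no compound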
H69AR growth 86K – blocks growth of human H69AR lung tumor cells. viability, % at 10 µM. H69AR lung tumor viability, ATP luminescence, 72 h; active compounds read low. 85,000 compounds, 6% hits;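 active = viability at or below 40%; inactive = viability above 40%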;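 also: multidrug resistant small cell line overexpressing MRP-1 efflux transporter; 100% = mean luminescence of untreated control wells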
HCT116 bCat-KO – beta-catenin-lacking colon tumor cell growth suppression | HCT116 beta-catenin knockout viability, CellTiter-Glo, 60 h; active compounds read low | viability, % at 10 µM | 140,000 compounds, 1.5% hits;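 active = viability at or under a set limit, the compound median less 4 SD, cut at about 6% in these data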;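 also: 0% = Hyamine 1622 control at 20 µM and 100% = untreated cell control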
HUVEC inhibit – blocks proliferation of human endothelial cells | 86,000 compounds, 1.1% hits | HUVEC proliferation, CellTiter-Glo luminescence, 72 h; active compounds read low | viability, % at 10 µM (by protocol);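 active = viability at or below 30%; inactive = viability above 30%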;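 also: 100% = median luminescence of DMSO-only cell control wells on each plate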
* hit, by the source's call. This excerpt belongs to a sample that is enriched for hits.

CCOC(=O)CNC(=S)N(Cc1ccc(C)cc1)Cc1ccc(C)o1 was read as HCT116 PTEN-null 97 and HCT116 bCat-KO 86.
`CC1CC(=O)Nc2ccccc2N1S(=O)(=O)c1cccc(Cl)c1` (stereo not drawn) gave HCT116 PTEN-null 88 and HCT116 bCat-KO 85.
`O=c1ccc(Cl)cn1Cc1ccccc1F` gave HCT116 PTEN-null 89, Fibroblast inh 105, H69AR growth 86K 98, HCT116 bCat-KO 95 and HUVEC inhibit 103.
For N#Cc1nc(-c2ccc(OCc3ccccc3Cl)cc2)oc1NCCCn1ccnc1 the results were HCT116 PTEN-null 19, Fibroblast inh 62, H69AR growth 86K 94, HCT116 bCat-KO 25 and HUVEC inhibit 2.6*.
Screening Cc1cc(C)n(-c2nnc(C)n2/N=C/c2cc(Br)ccc2OCc2ccccc2)n1 returned HCT116 PTEN-null 10, Fibroblast inh 67, H69AR growth 86K 26*, HCT116 bCat-KO 9 and HUVEC inhibit 41.
`Cc1ccccc1-n1cnc2cc(NCc3cccs3)ccc21` gave HCT116 PTEN-null 50, Fibroblast inh 69, H69AR growth 86K 20*, HCT116 bCat-KO 46 and HUVEC inhibit 77.
`COc1ccc(NC(C)=O)cc1CNC(=O)COc1c(C)c(C)cc(C)c1C` gave HCT116 PTEN-null 86 and HCT116 bCat-KO 78.
COc1cccc2c(=O)cc(C)n(CC(=O)Nc3cccc(C)c3)c12 was read as HCT116 PTEN-null 69 and HCT116 bCat-KO 60.
Screening CC(=O)c1sc(NC(=O)C(C)(C)C)nc1C returned HCT116 PTEN-null 109, Fibroblast inh 112, H69AR growth 86K 91, HCT116 bCat-KO 91 and HUVEC inhibit 90.
Screening CCc1ccc(C(=O)CSc2nc3cc(S(=O)(=O)N4CCOCC4)ccc3n2CC)cc1 returned HCT116 PTEN-null 81 and HCT116 bCat-KO 82.
Oc1ccc(-c2nc3ccc4ccccc4c3c3c2CCC3)cc1O was read as HCT116 PTEN-null 54 and HCT116 bCat-KO 47.
COc1ccc(NC(=O)Cn2nnc(-c3ccccc3NC(=O)c3cccs3)n2)cc1 was read as HCT116 PTEN-null 50, H69AR growth 86K 7.5*, HCT116 bCat-KO 62 and HUVEC inhibit 32.
For COc1ccc(N2CC(C(=O)Nc3nnc(SCc4ccccn4)s3)CC2=O)cc1 (stereo not drawn) the results were HCT116 PTEN-null 97 and HCT116 bCat-KO 94.
`c1ccc2nc3c(nc2c1)c1ccccc1n3CCN1CCOCC1` gave HCT116 PTEN-null 49, Fibroblast inh 84, H69AR growth 86K 83, HCT116 bCat-KO 47 and HUVEC inhibit 92.
For CCCCN(C)C/C(O)=C(\C#N)c1nc(-c2ccccc2)cs1 the results were HCT116 PTEN-null 92, Fibroblast inh 96, H69AR growth 86K 39*, HCT116 bCat-KO 102 and HUVEC inhibit 82.
CN(/N=C/c1ccc(O)cc1O)c1nc(-c2ccccc2)cc(-c2ccccc2)n1 was read as HCT116 PTEN-null 19 and HCT116 bCat-KO 16.
For Cc1ccc(S(=O)(=O)/N=C(/c2ccc(F)cc2)N2CCCCC2)cc1 the results were HCT116 PTEN-null 89 and HCT116 bCat-KO 84.
`CC[C@H](C)C(=O)O[C@H]1C[C@@H](C)C=C2C=C[C@H](C)[C@H](CC[C@@H]3C[C@@H](O)CC(=O)O3)[C@H]21` gave HCT116 PTEN-null 96, Fibroblast inh 46*, H69AR growth 86K 46, HCT116 bCat-KO 94 and HUVEC inhibit 17*.
`N#CC1=C(N)Oc2n[nH]c(-c3ccccc3)c2C1c1ccsc1` (stereo not drawn) gave HCT116 PTEN-null 97, Fibroblast inh 96, H69AR growth 86K 84, HCT116 bCat-KO 94 and HUVEC inhibit 76.
Cc1nn(-c2cccc(Cl)c2)c(Cl)c1/C=N/NC(=O)c1cccnc1 was read as HCT116 PTEN-null 82 and HCT116 bCat-KO 92.
Screening N#Cc1c(NC(=O)CSc2ccccn2)oc(-c2ccccc2)c1-c1ccccc1 returned HCT116 PTEN-null 103, Fibroblast inh 105, H69AR growth 86K 82, HCT116 bCat-KO 90 and HUVEC inhibit 97.
`O=C(N/N=C/c1ccccc1OCC(=O)N1CCCC1)C(=O)Nc1ccccc1F` gave HCT116 PTEN-null 65 and HCT116 bCat-KO 63.
O=C(C1=C(c2ccccc2)C(=O)c2ccccc2C1=O)c1ccccc1 was read as HCT116 PTEN-null 1.5* and HCT116 bCat-KO 1.5*.
CN1CCN(c2ccccc2NC(=O)c2ccc(-c3ccc(Cl)cc3Cl)o2)CC1 was read as HCT116 PTEN-null 7, Fibroblast inh 94, H69AR growth 86K 32*, HCT116 bCat-KO 5.5* and HUVEC inhibit 5.8*.
`CCCc1cc(=O)[nH]c(SCC)n1` gave HCT116 PTEN-null 105, Fibroblast inh 97, HCT116 bCat-KO 89 and HUVEC inhibit 90.
`CCc1nc(NCCCn2ccnc2)c2oc3ccccc3c2n1` gave HCT116 PTEN-null 92, Fibroblast inh 91, H69AR growth 86K 76, HCT116 bCat-KO 90 and HUVEC inhibit 83.
Screening COc1ccc(Cl)cc1-n1c(C)ccc1C returned HCT116 PTEN-null 17 and HCT116 bCat-KO 16.
For CCc1ccc(C(=O)CSc2n[nH]c(-c3ccncc3)n2)cc1 the results were HCT116 PTEN-null 78, Fibroblast inh 97, H69AR growth 86K 84, HCT116 bCat-KO 87 and HUVEC inhibit 100.
`COc1ccc(N=c2oc3c(OC)cccc3cc2C(=O)NCc2ccco2)cc1OC` gave HCT116 PTEN-null 82, Fibroblast inh 90, H69AR growth 86K 36*, HCT116 bCat-KO 84 and HUVEC inhibit 56.
Screening Cc1nc(N)sc1C(=O)N/N=C/c1c[nH]c2ccccc12 returned HCT116 PTEN-null 40 and HCT116 bCat-KO 43.
`CCOc1ccccc1NC(=O)CSc1nnnn1-c1ccc(C(=O)OC)cc1` gave HCT116 PTEN-null 80, Fibroblast inh 103, H69AR growth 86K 63, HCT116 bCat-KO 62 and HUVEC inhibit 88.
`C#CCOCCOCCOCCNc1nc(N2CCN(C(=O)Cn3cc(CCCN=C(N)N)nn3)CC2)nc(N2CCN(C(=O)[C@H]([C@@H](C)CC)n3cc(CCCN=C(N)N)nn3)CC2)n1` gave HCT116 PTEN-null 96 and HCT116 bCat-KO 85.
For Cc1nc(NCc2ccco2)c2c(C)c(C)sc2n1 the results were HCT116 PTEN-null 2.2*, Fibroblast inh 27*, H69AR growth 86K 34*, HCT116 bCat-KO 1.7* and HUVEC inhibit 3.5*.
Cc1cc(C)n(-c2nnc(C)n2/N=C/c2ccccc2OCc2ccccc2Cl)n1 was read as HCT116 PTEN-null 33, Fibroblast inh 77, H69AR growth 86K 16*, HCT116 bCat-KO 26 and HUVEC inhibit 61.
Screening O=C(/C=C/c1ccc(Br)cc1)c1ccco1 returned HCT116 PTEN-null 0.8* and HCT116 bCat-KO 1.0*.
Screening Cc1[nH]c2c(C)cccc2c1CCNC(=O)c1ccc2c(c1[N+](=O)[O-])C(=O)c1ccccc1C2=O returned HCT116 PTEN-null 2.0* and HCT116 bCat-KO 2.1*.
O=C(/C=C/c1ccncc1)c1ccc(NC(=O)c2ccccc2F)cc1 was read as HCT116 PTEN-null 2.0* and HCT116 bCat-KO 1.2*.

Bioassay records: PubChem, SRMLSC
